Experimental findings from ChEMBL document CHEMBL4340525, “Tumor-Targeted Delivery of 6-Diazo-5-oxo-l-norleucine (DON) Using Substituted Acetylated Lysine Prodrugs” (J Med Chem, 2019) are described below.

The nature of series [1]: Stability in human liver S9 fraction assessed as parent compound remaining at 1 uM measured after 1 hr by LC-MS/MS analysis. In kind it is ADME, subcellular. Particulars: read-out: Stability. Put shortly:
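Human liver microsomes (0.2 mg/mL protein) or S9 fraction (0.5 mg/mL) were incubated with prodrug at 1 µM final, 37 °C, 1 h with shaking. Reactions were quenched in triplicate with three volumes acetonitrile containing losartan. Parent remaining was taken from analyte/internal-standard peak-area ratio by UHPLC-MS/MS.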

A short description of series [2]: Stability in swine jejunum assessed as parent compound remaining at 20 uM measured after 1 hr by LC-MS/MS analysis. The format is ADME, tissue-based, Sus scrofa. Particulars: pig. The method, boiled down:
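Washed swine jejunum was diluted 10-fold in 0.1 M potassium phosphate buffer and probe-sonicated. Prodrug was spiked at 20 µM final and incubated 1 h at 37 °C with orbital shaking. Triplicate quench in acetonitrile with losartan internal standard. Percent parent remaining by LC-MS/MS peak-area ratio.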

A short description of series [3]: Drug level in human P493B cells suspended in human plasma assessed as tumor cell to plasma ratio by measuring 6-diazo-5-oxo-L-norleucine formation at 20 uM measured after 1 hr by LC-MS/MS analysis relative to 6-diazo-5-oxo-L-norleucine alone. In kind it is ADME, cell-based. The method, boiled down: (§1)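 Cells were grown in RPMI 1640 with 10% FBS, washed in DPBS and resuspended in human plasma at 10 million cells/mL. After 5 min preincubation at 37 °C, compound was added at 20 µM final for 1 h. The mix was centrifuged at 10 000g and the washed pellet and plasma were quantified separately. DON was read by LC-MS/MS after dabsyl chloride derivatisation, intact prodrug directly. Standard curves were made in naive cells or plasma.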

Series [4] can be described thus: Prodrug conversion in human plasma suspended with human H69 cells assessed as 6-diazo-5-oxo-L-norleucine formation at 20 uM measured after 1 hr by LC-MS/MS analysis. In kind it is ADME, cell-free. Put shortly: as §1
Series [5] is filed under the species Homo sapiens. The series is described as follows: Stability of the compound assessed as recombinant human cathepsin L/cathepsin B-mediated compound hydrolysis by measuring parent compound remaining at 1 uM measured after 3 hrs by UHPLC-MS analysis. The method, boiled down:
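Compound at 1 µM was incubated at 37 °C with shaking in 50 mM MES pH 6 with 5 mM DTT. Recombinant human enzyme final levels: HDAC2 10 µg/mL, cathepsin B 1 µg/mL, cathepsin L 0.1 µg/mL, alone or cathepsins B+L combined. Aliquots were quenched in methanol with losartan at 0.25, 0.5, 1 and 3 h. Parent remaining by Q-TOF LC-MS.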

The nature of series [6]: (§2) Antiproliferative activity against human P493B cells measured after 72 hrs by CellTiter 96 aqueous one solution cell proliferation assay. The format is functional, cell-based. The method, boiled down:
(§3)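 P493B lymphoma cells seeded at 20 000 cells/well in growth medium. DMSO stocks added as a 1:10 serial dilution, final 0.2% DMSO. Cells grown 72 h with compound, then given CellTiter 96 AQueous reagent for 2 h and read by absorbance at 490 nm. EC50 obtained by nonlinear regression of log-transformed data.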

The species entered for series [7] is Homo sapiens. The description is as §2. The format is functional, cell-based. Put shortly:
as §3

Series [8] in a line: Ratio of 6-diazo-5-oxo-L-norleucine EC50 to test compound EC50 for human P493B cells. In kind it is functional.
Series [9] can be described thus: Stability of the compound in CES1-deficient C57BL/6 mouse plasma measured after 60 mins by UHPLC-MS analysis. In kind it is ADME, cell-free. Particulars: 1 h.
Series [10] can be described thus: Stability of the compound in wild-type C57BL/6 mouse plasma assessed as de-esterification of carboxyl ester measured after 60 mins by HRMS analysis. The format is ADME, cell-free. Particulars: 1 h.
The nature of series [11]: Cmax in CES1-deficient C57BL/6 mouse plasma implanted with mouse EL4 cells at 3.2 mg/kg, sc administered as single dose by LC-MS/MS analysis. In kind it is ADME, organism-based. More on the design: dose 3.2 mg/kg, route subcutaneous. The method, boiled down:
(§4)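 Male and female C57BL/6 CES1-/- mice, 6–8 weeks old, carried flank EL4 tumours from SC injection of 1 × 10^6 cells in PBS. Dosing began at about 400 mm3 mean tumour volume. Each mouse got one SC dose of 3.2 mg/kg (1 mg/kg DON equivalent) in ethanol/Tween 80/saline 5:10:85. Plasma, jejunum and tumour were taken at set times, n = 3 per time point. Prodrug and dabsyl-derivatised DON were measured by LC-MS/MS. Noncompartmental analysis: Cmax and Tmax observed, AUClast by log-linear trapezoidal rule.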

Series [12] can be described thus: Cmax in CES1-deficient C57BL/6 mouse tumor implanted with mouse EL4 cells at 3.2 mg/kg, sc administered as single dose by LC-MS/MS analysis. In kind it is ADME, organism-based, Neoplasm. On the set-up: dose 3.2 mg/kg, route subcutaneous. Particulars: in vivo. Put shortly: as §4
Series [13] is described as follows: AUC (0 to t) in CES1-deficient C57BL/6 mouse plasma implanted with mouse EL4 cells at 3.2 mg/kg, sc administered as single dose by LC-MS/MS analysis. In kind it is ADME, organism-based. Put shortly: as §4
Series [14] is described as follows: AUC (0 to t) in CES1-deficient C57BL/6 mouse tumor implanted with mouse EL4 cells at 3.2 mg/kg, sc administered as single dose by LC-MS/MS analysis. The format is ADME, organism-based, Neoplasm. Particulars: in vivo. The method, boiled down:
as §4

Series [15] in a line: Cmax in CES1-deficient C57BL/6 mouse tumor implanted with mouse EL4 cells assessed as 6-diazo-5-oxo-L-norleucine level at 3.2 mg/kg, sc administered as single dose by LC-MS/MS analysis. In kind it is ADME, organism-based, Neoplasm. On the set-up: dose 3.2 mg/kg, route subcutaneous. Particulars: in vivo. Put shortly:
as §4

Series [16] can be described thus: Tmax in CES1-deficient C57BL/6 mouse plasma implanted with mouse EL4 cells assessed as 6-diazo-5-oxo-L-norleucine level at 3.2 mg/kg, sc administered as single dose by LC-MS/MS analysis. In kind it is ADME, organism-based. Particulars: in vivo. The method, boiled down:
as §4

Series [17] can be described thus: Tmax in CES1-deficient C57BL/6 mouse jejunum implanted with mouse EL4 cells assessed as 6-diazo-5-oxo-L-norleucine level at 3.2 mg/kg, sc administered as single dose by LC-MS/MS analysis. The format is ADME, organism-based. Particulars: in vivo. The method, boiled down:
as §4

Series [18] can be described thus: AUC (0 to t) in CES1-deficient C57BL/6 mouse plasma implanted with mouse EL4 cells assessed as 6-diazo-5-oxo-L-norleucine level at 3.2 mg/kg, sc administered as single dose by LC-MS/MS analysis. In kind it is ADME, organism-based. Particulars: in vivo. The method, boiled down: as §4
The nature of series [19]: AUC (0 to t) in CES1-deficient C57BL/6 mouse tumor implanted with mouse EL4 cells assessed as 6-diazo-5-oxo-L-norleucine level at 3.2 mg/kg, sc administered as single dose by LC-MS/MS analysis. In kind it is ADME, organism-based, Neoplasm. Particulars: in vivo. The method, boiled down:
as §4

Series [20] can be described thus: AUC (0 to t) in CES1-deficient C57BL/6 mouse jejunum implanted with mouse EL4 cells assessed as 6-diazo-5-oxo-L-norleucine level at 3.2 mg/kg, sc administered as single dose by LC-MS/MS analysis. Particulars: in vivo. In kind it is ADME, organism-based. Put shortly: as §4
Series [21] can be described thus: Ratio of AUC (0 to t) in tumor to plasma of CES1-deficient C57BL/6 mouse implanted with mouse EL4 cells assessed as 6-diazo-5-oxo-L-norleucine level at 3.2 mg/kg, sc administered as single dose by LC-MS/MS analysis. The format is ADME, organism-based. Particulars: tumour. Put shortly:
(§5)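 Tissue-to-tissue ratios of DON AUClast came from noncompartmental analysis. EL4-bearing CES1-/- C57BL/6 mice received one SC dose of 3.2 mg/kg (1 mg/kg DON equivalent) in ethanol/Tween 80/saline 5:10:85. Tumour, jejunum and plasma were sampled over time, n = 3 mice per time point. DON was read by LC-MS/MS after dabsyl chloride derivatisation.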

Series [22] is described as follows: Ratio of AUC (0 to t) in tumor to jejunum of CES1-deficient C57BL/6 mouse implanted with mouse EL4 cells assessed as 6-diazo-5-oxo-L-norleucine level at 3.2 mg/kg, sc administered as single dose by LC-MS/MS analysis. In kind it is ADME, organism-based. Particulars: in vivo. Put shortly:
as §5

Each structure is given as a SMILES string.

One may read the EC50 as the concentration giving half of the maximal effect. Low values mean an effect from little substance, high ones a need for much substance. For orientation: AUC(0-t) means the area under the concentration-time curve up to a stated or last time point. Read a low AUC(0-t) as less exposure. By Tmax is commonly meant the time from dosing to the highest level. As to `CC(=O)NCCCC[C@H](NC(=O)C12CC3CC(CC(C3)C1)C2)C(=O)N[C@@H](CCC(=O)C=[N+]=[N-])C(=O)OC(C)C`, the remaining at 1 h, 1 µM in [1] stood at 100%. The Stability in series [2] is above 50%; in the series filed under Homo sapiens [5], 9%; in [9], “Stable”; in series [10] it was “Unstable”. In series [3], the “fold change (FC)” value turned out to be 55. For the same molecule, in series [4], the Drug metabolism lay in the range of 0.25 to 0.5 µM. The same molecule yielded an EC50 in series [6] of 5 µM. Also, the Activity result in the series listed under Homo sapiens [7] is “Dose-dependent effect”. In addition, in series [8], the “Ratio EC50” value worked out at 2. Also, the figures for the Cmax in series [11], in series [12] and in [15] were 820 nM, 0.05 nmol/g and 1.55 nmol/g, respectively. Moreover, the area under the curve AUC(0-t) in [13] came to 0.4 µM·h. The AUCt is 0.03 nmol·h/g in series [14], 1.06 µM·h in series [18], 5.07 nmol·h/g in series [19] and 0.45 nmol·h/g in [20]. For the same molecule, the time of peak concentration (Tmax) in series [16] and in series [17] was 30 min each time. Also, the “Ratio AUC” value in [21] was 5; in [22] it was 11.
